Experimental data from different studies.
Compare with care: the assays were run in different laboratories.
ALDH2: Aldehyde dehydrogenase, mitochondrial (ALDH2, Homo sapiens, UniProt P05091)

COc1ncccc1-c1cnn2ccc(N3CCN(C(=O)OC(C)C)CC3)nc12  remaining binding (Serine/threonine-protein kinase SBK1 (SBK1, Homo sapiens, UniProt Q52WX2); binding, competition with immobilised ligand; 1 µM): 84%
CCSC(=O)N1CCCCCC1  kinact/KI (ALDH2; enzyme activity, inhibitor): 76 M⁻¹ s⁻¹
CC[C@]1(O)C[C@H]2CN(CCc3c([nH]c4ccccc34)[C@@](C(=O)OC)(c3cc4c(cc3OC)N(C=O)[C@H]3[C@@](O)(C(=O)OC)[C@H](OC(C)=O)[C@]5(CC)C=CCN6CC[C@]43[C@@H]65)C2)C1  remaining activity (Organic cation/carnitine transporter 2 (SLC22A5, Homo sapiens, UniProt O76082); transporter uptake, inhibitor; HEK293; 100 µM): 33.6%
C#Cc1n[nH]c2c(-c3cn([C@@H](C)c4ccccn4)c(=O)[nH]c3=O)cc(F)cc12  inhibition (Serine/threonine-protein kinase PAK 4 (PAK4, Homo sapiens, UniProt O96013); enzyme activity, inhibitor; 0.1 µM): 0.2%
Cn1c(=O)n(CCC(C)(C)O)c2cc(Nc3nc(N4CCCC(CO)C4)ncc3Cl)ccc21 (centres unmarked)  Dmax (B-cell lymphoma 6 protein (BCL6, Homo sapiens, UniProt P41182); protein level, degrader; SU-DHL-4): ~60%
CCN(CC)CCCC[C@H](NC(=O)[C@H](CC(C)C)NC(=O)[C@H](C)NC(=O)[C@H](Cc1ccccc1)NC(=O)c1ccc(C(C)(C)C)cc1)C(=O)N[C@@H](CO)C(=O)OC  ΔTm (Protein polybromo-1, bromodomain (PBRM1, Homo sapiens, UniProt Q86U86); thermal stability, DSF; 25 µM): -0.15 °C
Nc1ncc(-c2nc(N3CCOCC3)nc(N3CCOCC3)n2)c(C(F)F)n1  remaining binding (Cyclin-dependent kinase 3 (CDK3, Homo sapiens, UniProt Q00526); binding, competition with immobilised ligand; 10 µM): 88%
O=c1ccc2ccc3occc3c2o1  activity vs control (ALDH2; enzyme activity, inhibitor, absorbance; 10 µM): 95.2%
Cc1nn(C)cc1-c1nc2c(N3CCN(Cc4ccc(Cl)cc4)CC3)c(Cl)cnc2[nH]1  remaining binding (Tyrosine-protein kinase Tec (TEC, Homo sapiens, UniProt P42680); binding, competition with immobilised ligand; 1 µM): 100%
C#Cc1n[nH]c2c(-c3cn([C@@H](C)c4ccccc4)c(=O)[nH]c3=O)cc(F)cc12  inhibition (Serine/threonine-protein kinase Sgk1 (SGK1, Homo sapiens, UniProt O00141); enzyme activity, inhibitor; 0.1 µM): -1.8%
c1ccc(C(NCCNC(c2ccccc2)c2ccccc2)c2ccccc2)cc1  inhibition (Collagenase 3 (MMP13, Homo sapiens, UniProt P45452); enzyme activity, inhibitor; 10 µM): -10%
